Source: ChEMBL document CHEMBL3596131, “Discovery of a novel trans-1,4-dioxycyclohexane GPR119 agonist series” (Bioorg Med Chem Lett, 2015)
pEC50: −log10 of the molar value.

Experiments:
[1] = target: T1, Glucose-dependent insulinotropic receptor (Homo sapiens) (UniProt Q8TDV5); test: Agonist activity at human GPR119 by HTRF cAMP assay relative to AR231453; assay type: functional
T1 sequence (whole entry): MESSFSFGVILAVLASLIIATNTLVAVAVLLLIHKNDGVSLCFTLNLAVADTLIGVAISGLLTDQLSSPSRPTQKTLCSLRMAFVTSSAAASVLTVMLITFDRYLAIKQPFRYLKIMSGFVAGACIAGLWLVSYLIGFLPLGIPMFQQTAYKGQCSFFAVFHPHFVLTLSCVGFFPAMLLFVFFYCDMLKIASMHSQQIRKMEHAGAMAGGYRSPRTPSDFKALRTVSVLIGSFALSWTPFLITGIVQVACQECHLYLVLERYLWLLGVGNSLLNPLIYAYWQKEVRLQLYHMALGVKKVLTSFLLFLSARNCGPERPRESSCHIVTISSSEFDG

[2] = target: T2, Glucose-dependent insulinotropic receptor (Homo sapiens, UniProt Q8TDV5); test: Agonist activity at human GPR119 by serum shift assay
T2 sequence (Q8TDV5 whole entry): T1 sequence (whole entry)
Outline: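 HTRF cAMP read-out with cells plated overnight; growth medium swapped for fetal bovine serum-containing medium. Compounds serially diluted in DMSO, then in PBS with IBMX and 0.1% BSA to 2× concentration (1% DMSO) before addition. Potency compared with and without serum.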

[3] = target: T3, Glucose-dependent insulinotropic receptor (Rattus norvegicus, UniProt Q7TQN8); test: Agonist activity at rat GPR119 by HTRF cAMP assay; assay type: functional
T3 sequence (Q7TQN8 whole entry): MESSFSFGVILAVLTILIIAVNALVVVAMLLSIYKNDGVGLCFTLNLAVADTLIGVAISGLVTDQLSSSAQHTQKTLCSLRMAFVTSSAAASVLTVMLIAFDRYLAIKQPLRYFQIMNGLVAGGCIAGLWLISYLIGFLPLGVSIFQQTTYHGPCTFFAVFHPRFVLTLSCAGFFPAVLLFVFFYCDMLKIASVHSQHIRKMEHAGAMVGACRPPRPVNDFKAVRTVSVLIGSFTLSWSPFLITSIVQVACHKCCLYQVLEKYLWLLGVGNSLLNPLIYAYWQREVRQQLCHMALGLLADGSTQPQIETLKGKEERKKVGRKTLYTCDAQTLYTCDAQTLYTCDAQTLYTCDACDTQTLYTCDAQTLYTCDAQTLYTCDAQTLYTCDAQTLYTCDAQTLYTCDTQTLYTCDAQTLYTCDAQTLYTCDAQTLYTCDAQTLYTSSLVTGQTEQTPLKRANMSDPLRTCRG

[4] = Half life in mouse liver microsomes; assay type: ADME
Uncharacterized protein = target: T4, Uncharacterized protein (Canis lupus familiaris, UniProt A0A8C0THM6); test: Agonist activity at canine GPR119 by HTRF cAMP assay
T4 sequence (A0A8C0THM6 whole entry): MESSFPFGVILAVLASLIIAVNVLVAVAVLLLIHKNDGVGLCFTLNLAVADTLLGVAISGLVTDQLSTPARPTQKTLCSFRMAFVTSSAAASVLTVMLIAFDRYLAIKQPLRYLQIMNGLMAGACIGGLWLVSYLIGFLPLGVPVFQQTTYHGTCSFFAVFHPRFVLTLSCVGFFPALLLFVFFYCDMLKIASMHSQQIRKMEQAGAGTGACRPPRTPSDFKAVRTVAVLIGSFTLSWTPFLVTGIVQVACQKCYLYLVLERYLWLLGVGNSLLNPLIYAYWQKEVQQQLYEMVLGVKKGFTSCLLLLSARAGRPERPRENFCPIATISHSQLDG

[5] = target: T5, Glucose-dependent insulinotropic receptor (Mus musculus) (UniProt Q7TQP3); test: Agonist activity at mouse GPR119 by HTRF cAMP assay relative to AR231453; assay type: functional
T5 sequence (whole entry): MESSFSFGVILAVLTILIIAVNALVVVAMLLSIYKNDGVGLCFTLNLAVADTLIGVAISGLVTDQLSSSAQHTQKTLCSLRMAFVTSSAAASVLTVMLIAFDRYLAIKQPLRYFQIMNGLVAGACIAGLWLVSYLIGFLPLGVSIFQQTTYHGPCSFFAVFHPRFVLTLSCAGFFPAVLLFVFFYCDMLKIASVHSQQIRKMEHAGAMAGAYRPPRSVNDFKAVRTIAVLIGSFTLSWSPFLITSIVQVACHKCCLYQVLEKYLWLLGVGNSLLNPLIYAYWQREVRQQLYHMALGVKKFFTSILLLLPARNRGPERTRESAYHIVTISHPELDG

[6] = Plasma protein binding in human; assay type: ADME, cell-free; conditions: read-out: PPB (converted)
[7] = Plasma protein binding in rat; assay type: ADME, cell-free; conditions: read-out: PPB (converted)
[8] = Terminal half life in Sprague-Dawley rat at 2 mg/kg, iv and po; assay type: ADME, organism-based; conditions: in vivo, read-out: beta t1/2 (converted)
Outline: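 Male Sprague-Dawley rats; 2 mg/kg IV and 2 mg/kg PO in 20% hp-β-CD; clearance, Vss, terminal t1/2, Cmax, AUClast and oral bioavailability derived.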

[9] = Drug uptake in Sprague-Dawley rat brain at 2 mg/kg, po measured at 2 hrs; assay type: ADME, organism-based; conditions: read-out: Drug uptake
Outline: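 Abbreviated CNS study in male SD rats given 2 mg/kg orally in 20% hp-β-CD; brain (ng/g) and plasma (ng/mL) levels sampled at 2 h post-dose, brain/plasma ratio calculated.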

Mus musculus = test: Antidiabetic activity in normoglycemic 129SVE mouse assessed as suppression of plasma glucose AUC at 1 to 10 mg/kg, po administered 30 mins prior to glucose challenge measured over 120 mins by OGTT relative to vehicle-treated control; assay type: functional
Rattus norvegicus = test: Toxicity in Zucker diabetic fatty rat assessed as effect on body weight at 1 to 10 mg/kg, qd administered over 4 weeks measured during compound dosing; assay type: organism-based; conditions: in vivo, 672 h
Outline: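 Chronic study in ZDF rats: once-daily dosing at 1, 3 or 10 mg/kg for 4 weeks, vehicle 0.5% methylcellulose; fed glucose and body weight tracked at dosing times, HbA1c measured on day 28 relative to vehicle.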

Cytochrome P450 1A2 = target: T6, Cytochrome P450 1A2 (Homo sapiens, UniProt P05177); test: Inhibition of CYP1A2 in human liver microsomes; assay type: ADME
T6 sequence (P05177 whole entry): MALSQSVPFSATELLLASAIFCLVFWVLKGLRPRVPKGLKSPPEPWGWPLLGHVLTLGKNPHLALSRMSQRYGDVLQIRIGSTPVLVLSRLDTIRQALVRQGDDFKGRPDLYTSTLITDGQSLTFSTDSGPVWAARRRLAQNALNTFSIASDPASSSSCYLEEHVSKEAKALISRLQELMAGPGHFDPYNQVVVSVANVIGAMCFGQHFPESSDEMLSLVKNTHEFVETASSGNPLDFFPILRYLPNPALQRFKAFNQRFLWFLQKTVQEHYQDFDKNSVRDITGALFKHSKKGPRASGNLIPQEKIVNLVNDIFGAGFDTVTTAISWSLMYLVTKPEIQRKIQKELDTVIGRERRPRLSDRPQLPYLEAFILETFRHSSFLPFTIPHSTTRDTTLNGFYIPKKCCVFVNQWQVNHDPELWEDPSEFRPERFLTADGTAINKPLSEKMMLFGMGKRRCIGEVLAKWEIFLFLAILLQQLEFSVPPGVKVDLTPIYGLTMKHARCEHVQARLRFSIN

[10] = Time-dependent inhibition of CYP450 in human liver microsomes; assay type: ADME

Emax [1]: 106%
pEC50 [2]: 7.42
pEC50 [3]: 7.54
half-life [4]: > 1 h
pEC50 (Uncharacterized protein): 8.21
Emax [5]: 130%
fraction unbound [6]: 0.025
fraction unbound [7]: 0.04
half-life [8]: 6.45 h
concentration at 2 h [9]: 820 ng/g
INH (Cytochrome P450 1A2): > 50 µM
TDI [10]: Not Active
Compound: C[C@@H](OC(=O)N1CCC(O[C@H]2CC[C@H](Oc3cnc(S(C)(=O)=O)cn3)CC2)CC1)C(F)(F)F
Activity (Mus musculus): 40%
Activity (Rattus norvegicus): Non-toxic
